Source: PubChem BioAssay
M4 antag – CHRM4 antagonism in calcium assay. CHO-hM4 cells, ACh EC80, Fluo-8 calcium fluorescence. inhibition, % at 3 µM. 0.73% of 360,000 active. AID 624125;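 active means inhibition above its plate's cutoff, the mean inhibition of sample wells plus 3 SD, cut at about 27% in these data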
Target sequence (P08173 whole entry, looked up): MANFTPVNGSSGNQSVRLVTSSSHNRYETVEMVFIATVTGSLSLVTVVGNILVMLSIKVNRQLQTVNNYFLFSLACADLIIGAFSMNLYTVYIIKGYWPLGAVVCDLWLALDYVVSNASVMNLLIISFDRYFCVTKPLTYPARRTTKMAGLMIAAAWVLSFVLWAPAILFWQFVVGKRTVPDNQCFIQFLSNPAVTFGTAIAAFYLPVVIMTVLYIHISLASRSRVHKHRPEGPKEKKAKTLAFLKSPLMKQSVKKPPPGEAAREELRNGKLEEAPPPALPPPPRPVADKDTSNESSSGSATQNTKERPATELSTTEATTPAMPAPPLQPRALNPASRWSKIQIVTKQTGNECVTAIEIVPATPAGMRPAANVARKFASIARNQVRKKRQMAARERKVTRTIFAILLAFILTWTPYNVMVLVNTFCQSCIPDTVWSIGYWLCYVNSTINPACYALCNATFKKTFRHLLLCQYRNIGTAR
M5 ag – agonists of human muscarinic M5 receptor (CHRM5) | 0.19% of 360,000 active | activation, % at 3 µM | CHO-K1 hM5 cells, Fluo-8 calcium fluorescence; 0% DMSO wells, 100% maximal acetylcholine response;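 active means activation above the run's mean over test compounds plus 3 SD, cut at about 23% in these data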;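 further: signal is peak over basal fluorescence ratio across the kinetic read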
CHRM4 agonist – CHRM4 agonism in calcium assay | CHO-K1 hM4/Gqi5, Fluo-8 calcium fluorescence; vehicle 0%, full acetylcholine response 100% | P08173 | activation, % at 3 µM | 0.14% of 360,000 active;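 active means activation above the run mean over all test wells plus 3 SD, cut at about 32% in these data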;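 further: peak over basal fluorescence ratio per well then scaled between controls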
M5 antag – antagonists of human muscarinic M5 receptor (CHRM5). inhibition, % at 3 µM. AID 624040. CHO-hM5 cells, Fluo-8 calcium fluorescence, ACh EC80. 0.59% of 360,000 active. P08912;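 active means inhibition above a per-plate cutoff, the mean of that plate's test compounds plus 3 SD, cut at about 27% in these data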
CHRM5 PAM – CHRM5 positive allosteric modulation. P08912. CHO-K1 hM5, Fluo-8 calcium, ACh EC20 PAM; 0% = ACh EC20, 100% = ACh EC100. activation, % at 3 µM. 0.3% of 360,000 active;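 active means activation above the run cutoff, the mean activation of all test compounds plus 3 SD, cut at about 18% in these data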
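System: CHO-K1 cell line with stable human muscarinic M5 receptor expression | Also added: EC20 acetylcholine as agonist stimulus | Compound: One concentration, 3 µM final (nominal) | Timing: Fluo-8 loading 80 min at 37 °C plus 30 min room temperature | Measured by: Fluo-8 calcium dye fluorescence, kinetic read | Read-out basis: % activation, ACh-normalized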
CHRM4 PAM – positive allosteric modulators of human muscarinic M4 receptor; activation, % at 3 µM; CHO-K1 hM4/Gqi5, Fluo-8 calcium fluorescence, ACh EC20; 0% = ACh EC20, 100% = maximal ACh; P08173; AID 624126; 0.4% of 360,000 active;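 active means activation above its plate's cutoff, the mean activation of sample wells plus 3 SD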
Each line names hits and unclear results; the compound was inactive in the other large screens. The list is not random: actives were taken first. Their share in the collection is about 1.9%.

CC(C)(C)c1ccc(C(=O)NC(=S)NCc2cccnc2)cc1	none
COc1ccccc1C(CC(=O)c1ccccc1)CC(=O)c1ccccc1	none
CC(=O)Nc1cccc(NC(=O)C2CCCN2C(=O)Nc2cccc(F)c2)c1 (stereo not given)	CHRM5 PAM 21
CCOC(=O)CS(=O)(=O)c1nc(-c2ccccc2)cc(C(F)(F)F)n1	M4 antag 37.8
NC(=O)CC(NC(=O)Cc1cccc2ccccc12)c1ccc(NC2CC3CCC2C3)c([N+](=O)[O-])c1 (stereo not given)	CHRM5 PAM 19.2
Cc1cccc[n+]1CC(=O)N1c2ccccc2Sc2ccccc21	M4 antag 96, M5 antag 99
COC(=O)[C@]12CCCCC=C1N(CCc1ccc(OC)c(OC)c1)C(=O)[C@H](CC(=O)N1CCC(c3ccccc3)CC1)C2	M5 antag 28
Cc1cccc(C(=O)NC(=S)NNC(=O)c2ccc(Cl)cc2)c1	M4 antag 40, M5 ag 90, CHRM4 agonist 132, M5 antag 30
CCOCCc1nnc(NC(=O)c2cc(OC)c(OC)cc2[N+](=O)[O-])s1	none
CCCCN1C(=O)N(c2ccc(Cl)cc2)C(C)(O)CC1(C)C (stereo not given)	none
CSc1nc(N)nc(SCC(=O)Nc2ccc(Cl)cc2)c1C#N	none
O=C1c2cccc3cccc(c23)C(=O)N1CC1CCN(CC(O)COc2ccc3ccccc3c2)CC1 (stereo not given)	M4 antag 101.5
O=C1NC[C@H](CCCCN2C[C@H](Cc3ccc(O)cc3)N(CCc3ccc(O)cc3)C(=O)C2=O)N(Cc2ccccc2)C1=O	none
Cc1ccc(CN2C(=O)c3ccccc3C2c2nnnn2C(C)C)cc1 (stereo not given)	none
CC(/C=N/NC(=O)Cn1nccc1C)=C\c1ccc(C(C)C)cc1	M4 antag 30
COC(=O)C1(C(=O)OC)C[C@H](c2ccc(OC)cc2)N(Cc2ccccc2OC)[C@@H]1c1cccs1	none
CCCNC(=O)C1(C)CCN(Cc2ccc3ccccc3c2Br)C1 (stereo not given)	none
CCOc1cccc(-c2c(C(=O)N/N=C/c3ccncc3)nnn2-c2nonc2N)c1	none
Cc1cc(C)n(-c2ncc3c(n2)N(CCO)CCOC3=O)n1	none
C[C@H]1COc2cccc(N3CCC[C@H]3CO)c2S(=O)(=O)N1	none
COc1ccc(C(C)(O)c2nc(-c3ccc(OC)c(OC)c3)cs2)cc1 (stereo not given)	CHRM4 PAM 25
CSCCC(C(=O)NC1CCCC1)n1c(C2CC2)nc2ccccc21 (stereo not given)	none
CCC(C)c1ccccc1OCCn1ccnc1 (stereo not given)	M5 antag 29.7
COc1ccc(OC(C)C(=O)Nc2cccc(OC)c2)cc1 (stereo not given)	CHRM5 PAM 19
O=C(CSc1nn(-c2ccccc2)c(=S)s1)Nn1cnnc1	none
COC(=O)c1cn(Cc2ccccc2C)nn1	CHRM4 PAM 22.2
NC(=S)NNc1ccnc2cc(Cl)ccc12	none
COc1ccc(-c2cc(C(=O)Nc3cc(C)nn3-c3ccccc3)no2)cc1	CHRM4 PAM 18
CCN(CC)c1ccc(/C=C(/C#N)c2nc3ccccc3[nH]2)c(OC(C)C)c1	CHRM4 agonist 56.9
Cn1c(N)c(C(=O)CSc2nc3ccccc3c(=O)n2CCCN2CCOCC2)c(=O)n(C)c1=O	none
CCCCNC(=O)c1nc(-c2cccnc2OC)oc1-c1ccc(Cl)cc1	none
CCOC(=O)C1=CCCN(S(=O)(=O)c2ccc(C)cc2)C1	none
COc1cc(C2CC(=O)Nc3ccccc3S2)cc(OC)c1OC (stereo not given)	M4 antag 34.6
Cc1cccc(NCC(=O)N/N=C\c2c[nH]c3ccccc23)c1	M4 antag 28.0
COC(=O)/C=C1\S/C(=N/NC(=O)c2ccc(OC)cc2)NC1=O	M5 antag 30.1
O=C1NC[C@@H](CCCCN2C[C@H](Cc3ccccc3)N(CC3CCCCC3)C(=O)C2=O)N(CCc2ccccc2)C1=O	none
O=C(C1CCN(S(=O)(=O)N2CCC3(CC2)OCCO3)CC1)N1CCc2ccccc2C1	none
COc1cccc(CNCc2ccc(OC)c3ccccc23)c1OC	CHRM4 agonist 37.1, M5 antag 30.6
